The text below walks through data of PMC2998342 (Peptides, 2009).

Where no end group is shown, it is not given here. [ ]: non-standard residue; d: D form. Met(O) = CS(=O)CC[C@H](N)C(=O)O

Usually inhibition stands for the change of the read-out against control, counted positive when it falls. What is called Kd is a measure of binding affinity in units of concentration.

For assay [1], the target named is human KCa1.1 channel (HSlo) (Homo sapiens, UniProt Q12791). Put plainly: Whole-cell patch clamp inhibition of cloned human KCa1.1. In kind it is cell-based. The note with it: read-out: inhibition of outward current. The essentials: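 Whole-cell clamp of HEK293 stably expressing N-terminal Flag-tagged human HSlo. Pipette: KCl/EGTA/Hepes-KOH pH 7.2, 0.5 μM free Ca2+. Bath: NaCl-based pH 7.4. Steps from −80 mV to +100 mV (+10 mV, 100 ms), 5 kHz filter, P/5 leak correction, paxilline-resistant current subtracted. Toxin (50 nM) gravity-perfused; −80→+50 mV pulses every 10 s tracked onset/washout. KI from one-site fit; Kd from kinetic ratio.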
In general terms: Patch clamp records ionic current or voltage across a cell membrane.

Another assay addresses KCa1.1 (UniProt Q12791). The note with it: cited from earlier work.
The nature of assay [2]: Biological activity of deprotected IbTx-D19C. As to conditions: after selective thiol deprotection using AgBF4; methionine sulfoxide (Met^29).

Sequence of KCa1.1 (Q12791 whole entry): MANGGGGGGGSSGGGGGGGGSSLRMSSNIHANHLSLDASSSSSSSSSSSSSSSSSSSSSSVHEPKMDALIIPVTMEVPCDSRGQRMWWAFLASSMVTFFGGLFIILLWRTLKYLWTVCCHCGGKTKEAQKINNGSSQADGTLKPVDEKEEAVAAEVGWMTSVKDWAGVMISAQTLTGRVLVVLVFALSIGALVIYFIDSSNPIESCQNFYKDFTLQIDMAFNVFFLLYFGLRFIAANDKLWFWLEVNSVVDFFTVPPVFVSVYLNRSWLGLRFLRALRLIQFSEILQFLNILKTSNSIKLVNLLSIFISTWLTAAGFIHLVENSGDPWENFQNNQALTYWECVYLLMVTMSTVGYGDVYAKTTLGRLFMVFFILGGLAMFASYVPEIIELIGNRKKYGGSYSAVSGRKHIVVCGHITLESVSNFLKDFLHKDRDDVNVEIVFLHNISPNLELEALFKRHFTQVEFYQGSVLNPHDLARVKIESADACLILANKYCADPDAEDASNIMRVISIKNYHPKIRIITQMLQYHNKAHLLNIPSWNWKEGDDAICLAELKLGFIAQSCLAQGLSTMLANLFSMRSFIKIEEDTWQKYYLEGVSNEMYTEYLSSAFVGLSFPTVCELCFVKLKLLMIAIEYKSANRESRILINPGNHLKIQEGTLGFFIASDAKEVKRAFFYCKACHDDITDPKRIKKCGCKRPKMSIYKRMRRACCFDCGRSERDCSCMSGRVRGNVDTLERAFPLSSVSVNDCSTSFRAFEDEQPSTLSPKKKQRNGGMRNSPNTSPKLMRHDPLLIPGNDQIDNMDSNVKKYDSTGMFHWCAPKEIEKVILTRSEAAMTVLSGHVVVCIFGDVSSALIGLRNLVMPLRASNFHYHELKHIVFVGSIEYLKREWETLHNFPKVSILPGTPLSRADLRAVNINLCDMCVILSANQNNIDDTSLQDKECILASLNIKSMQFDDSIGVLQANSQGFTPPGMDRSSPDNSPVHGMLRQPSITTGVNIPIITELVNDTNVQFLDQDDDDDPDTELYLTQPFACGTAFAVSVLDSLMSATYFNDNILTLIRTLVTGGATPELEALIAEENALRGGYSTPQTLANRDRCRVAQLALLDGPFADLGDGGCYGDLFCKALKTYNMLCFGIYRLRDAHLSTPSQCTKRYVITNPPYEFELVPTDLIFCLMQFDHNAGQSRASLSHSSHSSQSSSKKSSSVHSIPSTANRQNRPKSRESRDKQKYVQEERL
Sequence of human KCa1.1 channel (HSlo) (Q12791 whole entry, the tested form may be a part): as the sequence (Q12791 whole entry) above
Sequence of iberiotoxin (P24663 whole entry): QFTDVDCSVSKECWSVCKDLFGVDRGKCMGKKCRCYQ

In the case of `CC(C)(O)[C@H]1O[C@H]2CC[C@@]3(C)[C@@](O)(CC[C@H]4Cc5c([nH]c6ccccc56)[C@@]43C)C2=CC1=O` [Paxilline], the inhibition at 1 µM in assay [1] was above 95%.

Regarding iberiotoxin (from UniProt P24663), in the assay with KCa1.1, the Kd is below 1 nM.

“IbTx-D19C: biologically inactive form of IbTx-D19C from AgBF4 deprotection of IbTx-D19C-Acm (QFTDVDCSVSKECWSVCKCLFGVDRGKC[Met(O)]GKKCRCYQ; ends and bridges not checked; UniProt P24663 1-37, looked up, variant D19C)”: the biological activity result in assay [2] is “biologically inactive”.
